Laboratory results published in the RNAGym collection of RNA variant scans (doi:10.1126/science.aae0568).
Variants at the floor of the assay were thinned out.

B1: tRNA (parent)
chain: GUUCCGUUGGCGUAAUGGUAACGCGUCUCCCUCCUAAGGAGAAGACUGCGGGUUCGAGUCCCGUACGGAACG

Variants of: B1
Assay: yeast fitness relative to wild type (ratio to wild type); higher = fitter; tRNA-Arg(CCU), competitive growth, 37 C, YPD
How it was run: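 For this measurement, the tRNA-Arg(CCU) gene was varied by chemical synthesis at a 3% per-site mutation rate across 69 sites, and each variant was placed at the native genomic locus in Saccharomyces cerevisiae. The pooled strains went through a 24-hour competition in YPD at 37°C in six parallel replicates, with amplicons from start and end populations read by 100-nucleotide paired-end sequencing. Darwinian fitness relative to wild type followed from the change in each genotype's frequency. Genotypes needed ≥ 100 starting reads, and estimates < 0.5 were set to 0.5.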

Variant	yeast fitness
U3G G6A A14G G38C G41C A57C	0.62
U3G G6A A15G C34A A70G	≤ 0.5
U3G G6A G17C C31G	≤ 0.5
U3G G9C	0.573
U3G G9C C33G C46U	≤ 0.5
U3G G10C U26C	≤ 0.5
U3G G12C U19C C60U	≤ 0.5
U3G G17A C27G C33U A45G	≤ 0.5
U3G G17A C30U A69U	≤ 0.5
U3G G17C A42U C62U	≤ 0.5
U3G G17C C31A U35C A45U	≤ 0.5
U3G G17C C33A U53G U54A	≤ 0.5
U3G G18A	0.694
U3G G18A U28A	0.613
U3G G25A A45C A69U	0.814
U3G G39A A40G A57U C66U	≤ 0.5
U3G G44C	0.739
U3G G44C C55G	≤ 0.5
U3G G48C	1.06
U3G G50C	0.699
U3G G67A	0.846
U3G G68A	0.851
U3G U7A G9A	≤ 0.5
U3G U7A G9A A69U	≤ 0.5

Variant	yeast fitness
U3G U8A C31A A69C A70G	≤ 0.5
U3G U8A C31A C49A	≤ 0.5
U3G U8A G18C	0.63
U3G U8C	0.681
U3G U8C A15G C24G G50A C55U	≤ 0.5
U3G U8C A43C	≤ 0.5
U3G U8C A70C	0.59
U3G U8C C24A C30U	≤ 0.5
U3G U8C C33U C66A	≤ 0.5
U3G U8C C61G G63C	≤ 0.5
U3G U8C G50C G68C	≤ 0.5
U3G U8C G68C	≤ 0.5
U3G U8G U19A A69C	≤ 0.5
U3G U13A U16A	0.65
U3G U13C C33A A42U C49U C55A	≤ 0.5
U3G U16A	0.938
U3G U16A A45U A70G	≤ 0.5
U3G U16C C29G	≤ 0.5
U3G U16C G48U	0.633
U3G U16G A21G C29A U32C C33U C34A	0.788
U3G U26A	0.944
U3G U26A A70C	1.27
U3G U26A C29A C34A G38A G67C	0.712
U3G U28G	0.661

Variant	yeast fitness
U3G U35C A43U U54A A57C	≤ 0.5
U3G U35G A40C G48A C60U U64G A65U A69C	≤ 0.5
U3G U47G C60G	0.503
U3G U53G	0.587
C4A A14C A70G	≤ 0.5
C4A A14C C60G C66U G68A	0.561
C4A A14C G41A G48C C55A A65C	0.556
C4A A14C U26C A36G A65U	≤ 0.5
C4A A14G	0.72
C4A A14G A20U C49A	0.87
C4A A14G A36C U59A	0.686
C4A A14G C24U U32G A42U A43G C66U	≤ 0.5
C4A A14G C30G A45G	0.758
C4A A14G G63A	≤ 0.5
C4A A14U	0.698
C4A A14U A20C U28G A70U	≤ 0.5
C4A A14U C27U U28A	0.859
C4A A14U C29U G68A	≤ 0.5
C4A A14U C30A G67C	≤ 0.5
C4A A14U C31U A40U G41C A45C A69C	0.599
C4A A14U C34G G56C	≤ 0.5
C4A A15C A43G	≤ 0.5
C4A A15C A70U	≤ 0.5
C4A A15C C27G C62G	≤ 0.5

Variant	yeast fitness
C4A A15C C55U	0.58
C4A A15C U28C C34G	≤ 0.5
C4A A15G	0.844
C4A A15G C33G C60A	≤ 0.5
C4A A15G G17A C30G G48A U53C C62U	≤ 0.5
C4A A15G G17A U32C C62A A69U	≤ 0.5
C4A A20C C34A G39C A43U	0.512
C4A A20C G50C A65C	≤ 0.5
C4A A20G A37U C61A	≤ 0.5
C4A A20G C34G C66U	≤ 0.5
C4A A20G G44C A45G	0.506
C4A A20G G44C A45G C61U	≤ 0.5
C4A A20G G48A A69C	≤ 0.5
C4A A20G U28G G68C A70C	≤ 0.5
C4A A20U	0.707
C4A A20U A43U	≤ 0.5
C4A A20U C29G C49G G63C	≤ 0.5
C4A A20U C30U	≤ 0.5
C4A A20U C34G C55G C60A	≤ 0.5
C4A A20U C66U	≤ 0.5
C4A A20U G23A C66U	≤ 0.5
C4A A20U G44C C60A	≤ 0.5
C4A A20U U28A C31U A65U	≤ 0.5
C4A A20U U32C A43U	≤ 0.5

Variant	yeast fitness
C4A A21C A70C	≤ 0.5
C4A A21C C22U	0.651
C4A A21C G39C C49G	0.511
C4A A21C U54A	≤ 0.5
C4A A21G C27U	0.686
C4A A21G C33U G51C	≤ 0.5
C4A A21G C49G G63C	0.538
C4A A21G C60U	0.544
C4A A21G G51A A69G	≤ 0.5
C4A A21U G52A	≤ 0.5
C4A A36C C49U A57G	≤ 0.5
C4A A36G	0.87
C4A A36G G44U G51C A65U	≤ 0.5
C4A A36G G58C	0.565
C4A A37U G50C	≤ 0.5
C4A A40C C49G C60G	≤ 0.5
C4A A40C G41C	≤ 0.5
C4A A40G A65G	0.533
C4A A40U A43U A70U	≤ 0.5
C4A A42U	0.716
C4A A42U G68C	≤ 0.5
C4A A43U	0.841
C4A A43U C62U	0.791
C4A A45C	0.754

Variant	yeast fitness
C4A A45C U47A	0.708
C4A A45C U47A A70G	≤ 0.5
C4A A45U C62U G68A	0.562
C4A A57C C62U	≤ 0.5
C4A A57U	0.714
C4A A65G A69U	0.617
C4A A70C	0.993
C4A C5A	0.752
C4A C5A A15G U19C	≤ 0.5
C4A C5A A20U A69C	0.551
C4A C5A A20U C31U C49U	≤ 0.5
C4A C5A A42U A57C C61U A65U	≤ 0.5
C4A C5A C11U A20U A69C	≤ 0.5
C4A C5A C22A U28G C33G A57G C62A	≤ 0.5
C4A C5A C29U G51C	≤ 0.5
C4A C5A C30A C31U C33A A45U	≤ 0.5
C4A C5A C34A C46U A65C	≤ 0.5
C4A C5A C66A A69C	≤ 0.5
C4A C5A G41C G56A C62U A65C	≤ 0.5
C4A C5A U28G C31G U47C A57U A70G	≤ 0.5
C4A C5G A20C A40U A65C	≤ 0.5
C4A C5G A20G U54A C62U	≤ 0.5
C4A C5G A36U G63A	≤ 0.5
C4A C5G C27U U53A A69U	≤ 0.5

Variant	yeast fitness
C4A C5G C30A	≤ 0.5
C4A C5G C66U A70G	≤ 0.5
C4A C5G U8A C30A G67C	≤ 0.5
C4A C5G U19A C46U A69U	0.574
C4A C5U	0.837
C4A C5U A57U U59C	≤ 0.5
C4A C5U C11G C30A	≤ 0.5
C4A C5U C22U C34A C49U C62U	≤ 0.5
C4A C5U C22U C49U	≤ 0.5
C4A C5U C24G	≤ 0.5
C4A C5U C24G A45U	0.649
C4A C5U C24G A45U C66U	≤ 0.5
C4A C5U C27U A37G	≤ 0.5
C4A C5U C34U	≤ 0.5
C4A C5U G17A	≤ 0.5
C4A C5U G17A C30U G68C	≤ 0.5
C4A C5U G58C U64A	0.572
C4A C5U U8C U64A	≤ 0.5
C4A C5U U19A A42G	≤ 0.5
C4A C5U U19A C66A	≤ 0.5
C4A C11A U13C	0.605
C4A C11A U47G	≤ 0.5
C4A C11G G51C	≤ 0.5
